PfGluPho inh: PfG6PD (Plasmodium falciparum) enzyme inhibition | inhibition, % at 20 µM | PfGluPho enzyme, NADPH resazurin-diaphorase fluorescence | AID 504690 | 350,000 tested, 0.78% active;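 active = inhibition reaching at least a set limit at 20 µM in the primary screen, cut at about 59% in these data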
Diaphorase inh: diaphorase inhibition or chemical oxidation counter-screen; diaphorase resazurin-to-resorufin fluorescence, NADH, 16 min; bacterial (C. kluyveri) enzyme, not human; inhibition, % at 20 µM; 190,000 tested, 0.69% active; AID 1217;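 active = primary screen inhibition at 20 µM above a set limit, cut at about 50% in these data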
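Test system: bacterial diaphorase enzyme (C. kluyveri); Quantity: 0.14 U/mL diaphorase, enzyme working solution; Times: reaction incubation of 16 min at room temperature; Measured by: fluorescence of resorufin formed from resazurin, Ex 544/Em 590 nm; Benchmarks: positive control minus NADH, DMSO neutral control.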
G6PDH counter: counter-screen for G6PDH assay hits: L. mesenteroides G6PDH inhibition; Purified L. mesenteroides G6PDH, diaphorase/resazurin coupled fluorescence, 45 min; inhibition, % at 5 µM; 200,000 tested, 0.12% active; AID 1020
Lmaj promast: reduces viability of Leishmania major promastigotes. 200,000 tested, 9% active. resazurin fluorescence viability. AID 1063. inhibition, % at 10 µM;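 note: promastigotes grown with compound for 44 hours at 28 °C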
Redox H2O2 prof: compounds producing H2O2 with reducing agent – biochemical, NIH compound library profiling, artefact control for MLSCN library redox annotation, primary screen; DTT-dependent redox cycling H2O2, phenol red/HRP absorbance; 100% = 100 µM peroxide control, 0% = buffer; activation, % at 10 µM; 200,000 tested, 0.03% active; AID 878;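 active = activation of at least 50% relative to the plate's high and low controls in the primary single-dose screen; inactive = activation below 50%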;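 note: compound incubated with DTT at 0.8 mM final as the reducing agent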
Diaphorase act: activates diaphorase or chemically reduces, flagging diaphorase assay artifacts | Diaphorase/resazurin coupled assay, resorufin fluorescence, 16 min; stronger effect = higher value; 1 = vehicle wells, 0 = NADH-free wells | activation factor at 20 µM | 190,000 tested, 0.005% active;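 active = diaphorase activity raised at least twofold by the compound at 20 µM; inactive = activation factor below 2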
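Test system: Clostridium kluyveri diaphorase, purified enzyme. Buffer or medium: 50 mM HEPES pH 7.4 buffer plus MgCl2 and Tween 20. Also added: 0.114 mM NADH and 0.1 mM resazurin, final amounts. Dosing: compound 20 µM once, DMSO 1%. Schedule: 16 min enzyme reaction, ambient temperature. Detection: fluorescence of resorufin, 544 nm excitation, 590 nm emission.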
Large screens that a line does not name were inactive. Only a selection was taken, and hits are over-represented in it overall. Cut-off read from the data, not from the text of the source, unless noted: active = inhibition above about 50%; inactive = the rest.

COC(=O)c1ccc(NC(=S)N2CCN(Cc3ccccc3)CC2)cc1	none
COc1cccc(OC)c1C(=O)Oc1ccc2c(c1)O/C(=C\c1ccncc1)C2=O	Lmaj promast 94
COCCCNCCOCCOc1ccc(Cl)cc1C(C)(C)C	Lmaj promast 100.1
CCOC(=O)c1c(NC(=O)OC)sc(C(=O)N(C)C)c1C	none
Cc1ccc(NC(=S)N2CCCC(c3nc4ccccc4[nH]3)C2)cc1 (stereo not given)	Lmaj promast 89
Cc1cc2n(n1)C(c1ccc(O)cc1)Nc1ccccc1-2 (stereo not given)	none
COc1cc(C)c(C)cc1S(=O)(=O)N1CCN(Cc2ccc3c(c2)OCO3)CC1	Lmaj promast 60.4
COc1cc(O)ccc1C(=O)CCc1ccc(O)cc1	none (no result: Diaphorase inh, G6PDH counter, Lmaj promast, Redox H2O2 prof, Diaphorase act)
Cc1c(C(=O)O)cccc1-n1c(C)cc(/C=N/NC(=O)c2cc3ccccc3o2)c1C	Lmaj promast 56
CCOC(=O)C1CCN(C(c2cc3ccc(C)cc3[nH]c2=O)c2nnnn2C2CCCCC2)CC1 (stereo not given)	Lmaj promast 88.5
CC(C)(C)NS(=O)(=O)c1ccc(NC(=O)C(Sc2ccccc2)c2ccccc2)cc1 (stereo not given)	Lmaj promast 56
O=C(N/C(=C/c1cccc([N+](=O)[O-])c1)C(=O)N1CCCCC1)c1cccs1	Lmaj promast 90.4
CCCCn1c(N)c(N(CC(C)C)C(=O)C2CC(=O)N(c3ccc(C)cc3)C2)c(=O)[nH]c1=O (stereo not given)	none (no result: Diaphorase inh, G6PDH counter, Lmaj promast, Redox H2O2 prof, Diaphorase act)
CCCCN(C)Cc1c(C)[nH]c2c(Cl)cccc2c1=O	Lmaj promast 100.3
O=Cc1c(OCc2ccccc2)ccc2ccccc12	Lmaj promast 82
Cc1ccc(C2(CC(=O)N3CCCC3)CCOC(C(C)C)C2)cc1 (stereo not given)	none
CC(C)CN1CCN(Cc2cccc3cccnc23)CC1CCO (stereo not given)	none
COc1cc(CNc2ccccc2Oc2cc(=O)n(C)c(=O)n2C)cc(OC)c1OC	none
O=C(/C=C(/c1ccc(Cl)cc1)n1cncn1)c1ccccc1	Lmaj promast 94
CC(C)c1ccc(S(=O)(=O)N2CCCCC2)cc1	none
CCOC(=O)C1(CCOc2ccccc2)CCN(Cc2cccc(-n3cccn3)c2)CC1	Lmaj promast 93.0
CC(C)CCNC(=O)Cn1c(=O)oc2cc(S(=O)(=O)N3CCc4ccccc43)ccc21	Lmaj promast 98.8
Cn1c(SCC(=O)N2c3ccccc3CCc3ccccc32)nnc1-c1cc2ccccc2cc1O	Lmaj promast 98
NC(=O)c1cc(S(=O)(=O)N2CCCC2)ccc1OCCOc1ccccc1	none (no result: Diaphorase inh, G6PDH counter, Lmaj promast, Redox H2O2 prof, Diaphorase act)
C/C(=N\Nc1cccc2cccnc12)c1ccccc1O	none
CCOC(=O)c1ccc(N2C(=O)c3n[nH]c(-c4ccco4)c3C2c2ccc([N+](=O)[O-])cc2)cc1 (stereo not given)	Lmaj promast 98
CN(C)CCNc1oc(COc2ccc(-c3ccccc3)cc2)nc1C#N	Lmaj promast 66
COc1ccc2nc(SCC(=O)NC3CCCc4ccccc43)[nH]c2c1 (stereo not given)	Lmaj promast 75
O=C(C1CCCN(CCCc2ccccc2)C1)N1CCCCCC1 (stereo not given)	Lmaj promast 71
CCOc1ccc(C2c3cc(OC)c(OC)cc3CC(=O)N2c2ccc(OC)cc2)cc1 (stereo not given)	Lmaj promast 80.5
CC(C)CCCN1C(N(C)C)=NC[C@@H]1C	none (no result: Diaphorase inh, G6PDH counter, Lmaj promast, Redox H2O2 prof, Diaphorase act)
CCOP(=O)(OCC)c1nc(-c2ccc(C)cc2)oc1NCc1ccccc1	Lmaj promast 79
Cc1ccc(NC(=O)NC(=O)CSc2nnc(-c3ccc(Cl)cc3Cl)n2N)c(C)c1	none
CCc1ccc(C2=NN(CCC(=O)NC(C)CCc3ccccc3)C(=O)CC2)cc1 (stereo not given)	Lmaj promast 95
CC1=C(C#N)C(c2cn(-c3ccccc3)nc2-c2cccs2)C(C#N)=C(C)N1	Lmaj promast 66.0
O=C(NC1CCCC1)c1sc(=S)n2c1[nH]c(=O)c1ccccc12	Diaphorase inh 61
CC1=CC(C)(C)N2C(=O)C3(NCCc4c3[nH]c3ccccc43)c3cc(C)cc1c32 (stereo not given)	none (no result: Diaphorase inh, G6PDH counter, Lmaj promast, Redox H2O2 prof, Diaphorase act)
CCC(=O)NC(c1ccco1)c1cc(Cl)c2cccnc2c1O (stereo not given)	none (no result: Diaphorase inh, Diaphorase act)
O=C(CCCn1cnc([N+](=O)[O-])n1)Nc1cccc(Cl)c1Cl	Lmaj promast 94
CCCCNC(=O)CSc1cc(=O)n(C)c2ccccc12	none
CCOc1ccc(C(=O)N/N=C(\c2ccccc2)c2ccccn2)cc1	Lmaj promast 99
O=C1C2C3CCC(C3NCc3ccccc3)C2C(=O)N1Cc1ccccc1 (stereo not given)	Lmaj promast 60
CCCCCCc1nc2ccccc2c(=O)n1NC(=O)c1c(O)c2c(n(CC(C)C)c1=O)CCCC2	Lmaj promast 54
Cc1ccc2[nH]c(=O)c(C(c3nnnn3CCc3ccccc3)N3CCOCC3)cc2c1 (stereo not given)	Lmaj promast 97
COc1ccc(NS(=O)(=O)c2ccc3c(c2)[C@H]2C=CC[C@H]2[C@@H](c2ccc(C(=O)O)cc2)N3)cc1	none (no result: Diaphorase inh, G6PDH counter, Lmaj promast, Redox H2O2 prof, Diaphorase act)
Cc1ccccc1C(=O)NC(=S)NCCN1CCOCC1	Lmaj promast 82.9
O=C(NNC(=S)Nc1ccccc1)c1cc(-c2cccnc2)nc2ccccc12	none
Fc1ccc(-c2nn3c(C4COc5ccccc5O4)nnc3s2)cc1 (stereo not given)	none
CCNC(=O)/C(C#N)=C/c1c(N(Cc2ccccc2)Cc2ccccc2)nc2ccccn2c1=O	Lmaj promast 56
O=C(c1cc(F)ccc1F)C1CCCN(Cc2cccn2-c2ccccn2)C1 (stereo not given)	none (no result: Diaphorase inh, G6PDH counter, Lmaj promast, Redox H2O2 prof, Diaphorase act)
CC1=Nc2cc(C(=O)NCC3CCCO3)ccc2Sc2ccc(C)cc21 (stereo not given)	none (no result: Diaphorase inh, G6PDH counter, Lmaj promast, Redox H2O2 prof, Diaphorase act)
COC(=O)c1ccccc1NC(=O)CSc1n[nH]c(-c2ccco2)n1	none (no result: Diaphorase inh, G6PDH counter, Lmaj promast, Redox H2O2 prof, Diaphorase act)
COCCOC(=O)C1=C(N)OC2=C(C(=O)CCC2)C1c1cccnc1 (stereo not given)	none
Cc1cc(Nc2ccccc2Cl)n2nnnc2n1	Lmaj promast 87.2
CC(C)S(=O)(=O)C1=NSC2=NC(=O)/C(=C\c3ccc(-c4ccccc4)o3)C(=N)N21	none
Cc1nn(-c2nc3ccccc3[nH]2)c(=O)c2ccccc12	none
CSC1=C(C#N)C(=O)NC(c2ccc(Cl)cc2)S1 (stereo not given)	none (no result: Diaphorase inh, G6PDH counter, Lmaj promast, Redox H2O2 prof, Diaphorase act)

From PubChem BioAssay
